High-throughput results (PubChem)
In the library only some 2.1% were active in any assay of this set; here they are far more common.
INS-1E GSIS act: GLuc luminescence reporter in INS-1E cells, primary screen for activators of glucose-dependent secretion of insulin; 370,000 compounds, 0.61% hits; AID 743287; activation, % at 16.6 µM; INS-1E GLuc reporter insulin secretion, 2-3 h;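 active means lowest replicate activation of at least 40%, so every replicate reaches that level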
XiGFP reactiv: reactivates the inactive X chromosome in mouse fibroblasts; XiGFP mouse fibroblasts, % GFP-positive cells imaging, 3 d; cells co-treated with 5-aza-dC sensitizer; scaled so ellipticine positive control = 100%; activation, % at 7.58 µM; AID 743238; 360,000 compounds, 0.055% hits;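 active means mean normalized replicate activation at least 10% and every replicate at or above 10%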
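Material: XiGFP fibroblasts, SV40-immortalized. Buffer or medium: DMEM plus 5-aza-dC sensitizer. Compound: single concentration per compound, delivered by pin transfer. Times: 3 days compound exposure. Controls: ellipticine 6 µM.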
MLL AF4-AF9 inh: inhibitors of human MLL-AF4/AF9 interaction; P42568; AlphaScreen, biotin-AF4 peptide binding to FLAG-AF9; inhibition, % at 10 µM; 350,000 compounds, 0.47% hits; AID 651704;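 active means every replicate reaching a set inhibition limit, whatever the replicate mean, cut at about 25% in these data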
Target sequence (P42568 whole entry, looked up): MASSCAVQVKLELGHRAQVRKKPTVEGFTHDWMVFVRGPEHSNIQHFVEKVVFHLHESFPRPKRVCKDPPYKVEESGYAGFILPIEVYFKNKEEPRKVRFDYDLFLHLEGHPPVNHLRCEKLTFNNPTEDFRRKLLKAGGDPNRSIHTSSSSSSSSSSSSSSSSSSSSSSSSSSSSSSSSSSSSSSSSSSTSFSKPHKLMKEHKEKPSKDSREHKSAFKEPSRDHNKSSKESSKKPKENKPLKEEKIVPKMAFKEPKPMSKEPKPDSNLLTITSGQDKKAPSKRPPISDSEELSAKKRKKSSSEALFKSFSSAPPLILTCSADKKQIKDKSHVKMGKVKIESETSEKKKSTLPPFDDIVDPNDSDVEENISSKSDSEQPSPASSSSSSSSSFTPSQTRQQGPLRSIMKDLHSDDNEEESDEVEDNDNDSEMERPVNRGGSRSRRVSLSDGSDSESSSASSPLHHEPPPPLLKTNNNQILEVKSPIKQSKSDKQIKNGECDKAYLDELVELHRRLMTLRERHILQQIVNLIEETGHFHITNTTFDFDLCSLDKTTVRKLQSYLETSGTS
EWS-Fli inh: EWS/Fli transcriptional activity inhibition; A673 NR0B1-luciferase reporter, viability-normalised; inhibition, % at 12.6 µM; 350,000 compounds, 0.67% hits;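 active means mean inhibition of at least 50% after viability correction, with every replicate also passing that limit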;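 further: firefly luciferase signal divided by Alamar Blue viability fluorescence both relative to DMSO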
PGC1a acetyl inh: lowers PGC1a acetylation signal in U2OS cells. 350,000 compounds, 0.17% hits. AlphaScreen anti-acetyl-lysine; with virally co-expressed GCN5 acetyltransferase. AID 651687. inhibition, % at 15.6 µM;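 active means every replicate shows inhibition of at least 40%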
PAX8 inh HTS: lowers PAX8-driven luciferase in RMG-I cells. 360,000 compounds, 1.2% hits. AID 652154. RMG-I TPO-luciferase reporter, SteadyGlo, 24 h. inhibition, % at 12.6 µM;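 active means mean replicate inhibition at least 60% with every replicate also reaching 60%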;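 further: luciferase light reporting Pax8 driven TPO promoter activity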
Numbers stand for hits; – = inactive; ? = inconclusive; · = no result shown; ! = a repeat was not active.

SMILES | INS-1E GSIS act | XiGFP reactiv | MLL AF4-AF9 inh | EWS-Fli inh | PGC1a acetyl inh | PAX8 inh HTS
C[C@H](CO)N1C[C@H](C)[C@H](CN(C)C)Oc2ccc(NC(=O)CCCCCC(=O)Nc3ccccc3N)cc2CC1=O | – | – | – | · | – | –
Fc1ccc(CSc2ccc(-c3ccco3)nn2)cc1 | – | – | – | – | · | 131.4
COc1ccc(N=Nc2c(C)[nH]c3ccccc23)cc1 | – | – | 26 | – | · | –
CC[C@]12C(=O)N(C)C[C@H]([C@@H]3C(=O)N(C)C(=O)[C@@H]31)N2C(=O)c1ccc(C)cc1 | – | – | 50.9 | – | – | –
CCOC(=O)C1=C(CC)Nc2ccccc2N=C1NC(=O)Nc1ccc(Cl)c(Cl)c1 | – | · | · | · | – | 62.1
CCN(CC)c1ccc2c(cc1=O)[C@@H](NC)CCc1cc(OC)c(OC)c(OC)c1-2 | – | – | – | 60 | · | 98
COc1ccc(S(=O)(=O)N2CCC3(CC2)CN(C(=O)CN(C)C)[C@@H](CO)c2c3c3ccc(OC)cc3n2C)cc1 | – | – | 35 | – | – | –
CC(C)C1CC2=C(C(=O)OC(C)(C)O2)C(c2ccc(Cl)cc2)O1 (centres undefined) | · | – | – | – | – | –
CCN(CC)CCNC(=O)c1ccc2c(c1NCCO)C(=O)c1ccccc1C2=O | – | – | – | – | 92 | 69
Cc1cc(Oc2cccnc2)ccc1NC(=O)Cc1cn(C)c2ccccc12 | 162 | – | · | – | · | –
O=C(N/N=C/c1ccc[nH]1)c1cc(-c2cccs2)nc2ccccc12 | – | – | – | – | · | –
CC(O)CC(=O)OC[C@]12CC[C@H]3[C@@](C)(CC[C@H]4C(C)(C)CCC[C@]34C)[C@@H]1CC(C1=CC(=O)OC1O)O2 (some centres undefined) | · | · | – | 59.2 | – | ·
Cc1cc(C)nc(N/N=C/c2cccc3ccccc23)n1 | – | – | – | – | · | 82.2
O=C(Nc1ccc(C(=O)N2CCCC2)cc1)c1cccc(C(F)(F)F)c1 | 47.6 | – | – | · | – | –
COc1ccc(C(=O)C2CCCN(Cc3cccn3-c3nccs3)C2)cc1F (centres undefined) | – | – | – | – | · | –
CCOC(=O)c1c(C)n(C)c2cc(Br)c(OC)cc12 | – | – | – | – | – | –
COc1ccc(C#Cc2ccc([C@@H]3[C@H](CO)N4CCCCN(Cc5ccccc5F)C[C@@H]34)cc2)cc1 | 50 | – | 31 | – | – | –
CCC(=O)Nc1ccc2c(c1)C(=O)N(C)[C@H]1CC[C@@H](CC(=O)NCc3ccccc3)O[C@H]1CO2 | – | – | – | – | – | –
C=C1C(=O)OC2C=C(CO)C3OC3C3OC3(C)CC(OC(=O)/C(=C/C)COC(C)=O)C12 (centres undefined) | – | – | – | – | – | 83.0
COc1ccc(Cc2nc(-c3ccc(-n4cccc4)cc3)no2)cc1 | – | – | – | – | · | –
CN1C[C@@H]2[C@@H]3C(=O)N(Cc4ccccc4)C(=O)[C@@H]3[C@](Cc3ccccc3)(C1=O)N2C(=O)c1ccc(C(C)(C)C)cc1 | · | – | – | – | · | 99.5
COc1ccc(-c2nc(CS(=O)CC(=O)NC(C)CCc3ccccc3)c(C)o2)cc1OC (centres undefined) | 49 | – | – | – | – | –
CN(C)C/C=C/C(O)(c1ccccc1)c1ccccc1 | – | – | – | – | – | –
CN(C)CC(=O)Nc1ccc2c(c1)[C@H]1C[C@@H](CC(=O)N3CCOCC3)O[C@H](CO)[C@H]1O2 | – | – | · | – | – | –
C[C@H]1CCCCO[C@H](CN(C)C(=O)Nc2ccc3c(c2)OCO3)[C@@H](C)CN([C@@H](C)CO)C(=O)c2cc(NC(=O)CCCN(C)C)ccc2O1 | – | – | – | – | – | –
SMILES | INS-1E GSIS act | XiGFP reactiv | MLL AF4-AF9 inh | EWS-Fli inh | PGC1a acetyl inh | PAX8 inh HTS
CC1(C(=O)NCc2cccc(C(F)(F)F)c2)CCN1Cc1cc2ccccc2o1 (centres undefined) | · | – | – | – | – | –
COc1ccc2c3c(n(C)c2c1)[C@@H](CO)N(C(=O)c1ccccn1)CC31CN(C(=O)c2ccccn2)C1 | – | – | – | – | · | ·
Cc1nc([N+](=O)[O-])c(Br)n1CC(=O)c1ccccc1 | · | · | · | · | – | ·
COc1cc(/C=N/NS(=O)(=O)c2ccc(C)cc2)ccc1OCc1ccc(C(=O)O)cc1 | – | – | · | · | · | 100
Cc1noc(C)c1NC(=O)Nc1ccc2c(c1)C(=O)N([C@H](C)CO)C[C@@H](C)[C@H](CN(C)S(=O)(=O)c1ccccc1)OCCCC[C@@H](C)O2 | – | – | – | – | – | –
CCOC(=O)Cn1nnc(-c2cccc(OC)c2)n1 | – | · | · | · | – | ·
CCCCCCCCCCCCCCCC[n+]1ccc(/C=N/O)cc1 | 47 | ? | – | – | · | 94
N#Cc1ccccc1COc1ccc(/C=C/C(=O)O)cc1 | – | – | – | 58 | · | –
Cc1nn(-c2ccccc2)c2nc(C(F)F)cc(C(F)F)c12 | 70.0 | – | – | – | – | –
COc1ccccc1CNC(=O)C[C@H]1CC[C@@H]2[C@H](COC[C@H](O)CN2C(=O)Nc2ccc(F)cc2)O1 | – | – | – | – | – | –
O=C(NC[C@@H]1CC[C@H]2[C@H](CN2C(=O)C2CCOCC2)O1)c1cccnc1 | · | · | – | – | – | –
S=c1nc[nH]c2nc[nH]c12 | – | – | – | – | – | 75!
O=C(CCCN1C(=O)/C(=C/c2cccs2)SC1=S)NNC(=O)c1ccccc1O | – | – | · | · | – | –
CCC(=O)N1CC(=O)N2[C@H](CO)[C@@H](c3ccc(-c4ccccc4C)cc3)[C@H]2C1 | – | – | – | – | – | –
O=c1[nH]c(=O)c2[nH]c(=S)[nH]c2[nH]1 | – | – | – | – | 60 | –
O=C(C[C@H]1CC[C@H]2[C@@H](COC[C@H](O)CN2S(=O)(=O)c2cccc(Cl)c2)O1)Nc1ccc(-c2ccccc2)cc1 | – | – | – | – | – | –
COc1cccc(N2CCN(C(=O)c3ccc(CS(=O)c4ccccc4C)o3)CC2)c1 (centres undefined) | – | – | – | 58.5 | · | ?
CN(C)C(=O)c1ccc(-c2ccc([C@H]3[C@H]4CN(S(C)(=O)=O)CCCCN4[C@H]3CO)cc2)cc1 | – | – | 34 | · | – | –
O=C(OC1CCOC1=O)c1cc(-c2cccs2)nc2ccccc12 (centres undefined) | 59 | – | – | – | – | –
CCCCCCCNC(=O)C1(CC2CC(c3cccc(Br)c3)=NO2)CCN(C(=O)Cc2ccc(F)cc2)CC1 (centres undefined) | · | · | · | · | – | ·
O=C(Nc1ccccc1)N[C@H]1CC[C@@H](CCNS(=O)(=O)c2cccc(F)c2)O[C@@H]1CO | – | – | – | – | – | –
